Values after ≈ are worked out from the molar mass of the structure shown.
Assays:
[1] = biological target: T1, Inhibitor of nuclear factor kappa-B kinase subunit beta (Homo sapiens, UniProt O14920); test: Inhibition of recombinant human C-terminal GST-tagged IKKbeta (1 to 737 residues) expressed in baculovirus expression system using GST-IkBalpha substrate measured after 30 mins by TR-FRET assay
T1 sequence (O14920 whole entry): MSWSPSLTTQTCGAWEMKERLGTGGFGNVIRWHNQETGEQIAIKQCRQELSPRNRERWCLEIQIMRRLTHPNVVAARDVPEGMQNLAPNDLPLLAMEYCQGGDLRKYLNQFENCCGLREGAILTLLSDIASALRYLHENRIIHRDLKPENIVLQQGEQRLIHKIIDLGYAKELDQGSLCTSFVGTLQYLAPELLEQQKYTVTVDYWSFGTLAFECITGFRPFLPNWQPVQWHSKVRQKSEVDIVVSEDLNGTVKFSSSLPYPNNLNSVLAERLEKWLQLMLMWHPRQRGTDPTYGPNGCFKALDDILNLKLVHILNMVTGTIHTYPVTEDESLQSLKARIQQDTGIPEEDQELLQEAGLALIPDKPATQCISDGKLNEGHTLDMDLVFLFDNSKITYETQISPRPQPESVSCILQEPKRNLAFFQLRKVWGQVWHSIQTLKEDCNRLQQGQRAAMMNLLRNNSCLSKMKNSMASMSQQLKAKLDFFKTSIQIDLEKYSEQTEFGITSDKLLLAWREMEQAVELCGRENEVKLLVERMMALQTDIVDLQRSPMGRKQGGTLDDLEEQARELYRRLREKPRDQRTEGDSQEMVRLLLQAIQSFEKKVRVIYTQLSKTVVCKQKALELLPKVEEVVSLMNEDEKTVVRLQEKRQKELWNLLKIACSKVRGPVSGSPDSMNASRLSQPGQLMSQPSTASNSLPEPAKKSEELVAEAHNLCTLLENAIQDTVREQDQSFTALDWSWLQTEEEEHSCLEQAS
In short: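 IKK pIC50 values are the mean of more than 2 determinations unless noted otherwise. Compounds were tested as racemic mixtures.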

[2] = Permeability of the compound by PAMPA; type: ADME; details: read-out: permeability
[3] = Plasma clearance in Sprague-Dawley rat at 2.1 mg/kg, po or 1 mg/kg, iv; type: ADME, organism-based
In short: (§1)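 Male Sprague Dawley rats, n=2 (n=3 for one compound). The i.v. leg used 5% DMSO with 20% Cavitron and the oral leg 5% DMSO with 6% Cavitron. Oral doses were 2 mg/kg, or 2.1 mg/kg where stated. The i.v. dose was 1 mg/kg. Clearance is plasma clearance.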

[4] = AUC in Sprague-Dawley rat at 2.1 mg/kg, po; type: ADME, organism-based; details: in vivo; in short: as §1
[5] = Volume of distribution at steady state in Sprague-Dawley rat at 2.1 mg/kg, po or 1 mg/kg, iv; type: ADME, organism-based; details: in vivo, read-out: Vdss; in short: as §1
[6] = biological target: T1, Inhibitor of nuclear factor kappa-B kinase subunit beta; test: Inhibition of IKKbeta in human CD14-positive monocytes assessed as reduction in LPS-stimulated TNFalpha secretion preincubated for 30 mins followed by LPS stimulation and measured after 24 hrs by Alpha screen assay; type: cell-based
[7] = Oral bioavailability in Sprague-Dawley rat at 2.1 mg/kg; type: ADME, organism-based; details: in vivo; in short: as §1
[8] = Kinetic aqueous solubility of the compound by UV-HPLC analysis; type: physicochemical; details: buffer; read-out: Kinetic_solubility
[9] = Half life in Sprague-Dawley rat at 2.1 mg/kg, po or 1 mg/kg, iv; type: ADME, organism-based; details: in vivo; in short: as §1
[10] = Half life in Sprague-Dawley rat at 2 mg/kg, po or 1 mg/kg, iv; type: ADME, organism-based; details: in vivo; in short: as §1
[11] = Volume of distribution at steady state in Sprague-Dawley rat at 2 mg/kg, po or 1 mg/kg, iv; type: ADME, organism-based; details: in vivo, read-out: Vdss; in short: as §1
[12] = AUC in Sprague-Dawley rat at 2 mg/kg, po; type: ADME, organism-based; details: in vivo; in short: as §1
[13] = Plasma clearance in Sprague-Dawley rat at 2 mg/kg, po or 1 mg/kg, iv; type: ADME, organism-based; in short: as §1
[14] = Oral bioavailability in Sprague-Dawley rat at 2 mg/kg; type: ADME, organism-based; details: in vivo; in short: as §1
[15] = Kinetic aqueous solubility of the compound by chemiluminescent nitrogen detection assay; type: physicochemical; details: buffer; read-out: Kinetic_solubility
[16] = AUC in Beagle dog at 2.03 mg/kg, po; type: ADME, organism-based, Canis lupus familiaris; details: in vivo
In short: (§2)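 Male Beagle dogs, n=3. Vehicles were 5% DMSO with 20% Cavitron for i.v. dosing at 1.11 mg/kg and 5% DMSO with 6% Cavitron for oral dosing at 2.03 mg/kg. Derived values were plasma clearance, steady-state volume of distribution, half-life and oral bioavailability.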

Canis familiaris = test: Anti-inflammatory activity in inhaled LPS-induced Beagle dog lung neutrophilia model assessed as inhibition of LPS-induced increase in neutrophils in bronchoalveolar lavage administered orally 30 mins prior to LPS instillation and measured after […] by diff quick staining based hemocytometric method; type: functional; details: Canis lupus familiaris, po
[17] = Half life in Beagle dog at 2.03 mg/kg, po or 1.11 mg/kg, iv; type: ADME, organism-based, Canis lupus familiaris; details: in vivo; in short: as §2
[18] = Plasma clearance in Beagle dog at 2.03 mg/kg, po or 1.11 mg/kg, iv; type: ADME, organism-based, Canis lupus familiaris; in short: as §2
[19] = Oral bioavailability in Beagle dog at 2.03 mg/kg; type: ADME, organism-based, Canis lupus familiaris; details: in vivo; in short: as §2
[20] = Volume of distribution at steady state in Beagle dog at 2.03 mg/kg, po or 1.11 mg/kg, iv; type: ADME, organism-based, Canis lupus familiaris; details: in vivo, read-out: Vdss; in short: as §2
Rattus norvegicus = test: Anti-inflammatory activity in LPS-induced Lewis rat inflammation model assessed as inhibition of LPS-induced TNFalpha secretion in blood administered orally 30 mins prior to LPS challenge and measured after 2 hrs by ELISA; type: functional; details: po

| Structure (SMILES) | IC50 [1] [nM] | Papp [2] [×10⁻⁶ cm/s] | IC50 [6] [nM] | solubility kinetic [8] [µM] | half-life [10] [min] | Vd [11] [L/kg] | AUC [12] [ng·h/mL] | clearance [13] [mL/min/kg] | bioavailability [14] [%] | further results |
| --- | --- | --- | --- | --- | --- | --- | --- | --- | --- | --- |
| NC(=O)c1cc(-c2ccccc2)cc2c(C3CCC(=O)C3)c[nH]c12 (stereo unspecified) | 79.4 | – | – | – | – | – | – | – | – | – |
| CN(C)CCS(=O)(=O)N1CCC(c2c[nH]c3c(C(N)=O)cc(-c4ccccc4)cc23)CC1 | 10 | 27 | 500 | 8 (≈ 3.64 µg/mL) | – | – | – | – | – | clearance [3]: 7.43 mL/min/kg; AUC [4]: 2080 ng·h/mL; Vd [5]: 0.84 L/kg; bioavailability [7]: 46%; half-life [9]: 105 min |
| NC(=O)c1cc(-c2ccccc2)cc2c(C3CCC(=O)N3)c[nH]c12 (stereo unspecified) | 39.8 | – | – | – | – | – | – | – | – | – |
| NC(=O)c1cc(-c2ccccc2)cc2c(C3CCCC(=O)C3)c[nH]c12 (stereo unspecified) | 79.4 | – | – | – | – | – | – | – | – | – |
| NC(=O)c1cc(-c2ccccc2)cc2c(C3CCN(S(=O)(=O)CCCN4CCCC4)CC3)c[nH]c12 | 10 | 16 | 50 | 185 (≈ 91.5 µg/mL) | 276 | 1 | 998 | 4 | 12 | – |
| NC(=O)c1cc(-c2ccccc2)cc2c(C3CCS(=O)(=O)C3)c[nH]c12 (stereo unspecified) | 100 | – | – | – | – | – | – | – | – | – |
| NC(=O)c1cc(-c2ccccc2)cc2c(C3CCN(S(=O)(=O)CCCNC4CCCC4)CC3)c[nH]c12 | 20 | 14 | – | 85 (≈ 43.2 µg/mL) | – | – | – | – | – | – |
| CC1(C)CC(c2c[nH]c3c(C(N)=O)cc(-c4ccccc4)cc23)CCS1(=O)=O (stereo unspecified) | 7.94 | 33 | 110 | – | 140 | 7.2 | 1430 | 51.1 | 115 | solubility kinetic [15]: 39 µM (≈ 15.5 µg/mL) |
| CCN(CC)CCCS(=O)(=O)N1CCC(c2c[nH]c3c(C(N)=O)cc(-c4ccccc4)cc23)CC1 | 15.8 | 20 | 190 | 173 (≈ 85.9 µg/mL) | – | – | – | – | – | – |
| NC(=O)c1cc(-c2ccc(F)cc2)cc2c(C3CCS(=O)(=O)CC3)c[nH]c12 | 12.6 | 28 | 50 to 810 | – | 132 | 3.7 | 1270 | 23.5 | 47.4 | – |
| CC(=O)CCc1c[nH]c2c(C(N)=O)cc(-c3ccccc3)cc12 | 126 | – | – | – | – | – | – | – | – | – |
| CC1(C)C[C@H](c2c[nH]c3c(C(N)=O)cc(-c4ccc(F)cc4)cc23)CCS1(=O)=O | 7.94 | 28.3 | 130 | – | 270 | 4.7 | 1960 | 13.2 | 94.1 | AUC [16]: 8200 ng·h/mL; ED50 (Canis familiaris): 1.8 µmol/kg; half-life [17]: 1250 min; clearance [18]: 1.86 mL/min/kg; bioavailability [19]: 65.3%; solubility kinetic [15]: 32 µM (≈ 13.3 µg/mL); Vd [20]: 2.87 L/kg; ED50 (Rattus norvegicus): 21.7 µmol/kg |
| NC(=O)c1cc(-c2ccccc2)cc2c(C3CCN(S(=O)(=O)CCN4CCOCC4)CC3)c[nH]c12 | 7.94 | 31 | – | 41 (≈ 20.4 µg/mL) | – | – | – | – | – | – |

Reference: ChEMBL document CHEMBL4325919, “3,5-Disubstituted-indole-7-carboxamides as IKKβ Inhibitors: Optimization of Oral Activity via the C3 Substituent” (ACS Med Chem Lett, 2018)
